Legend:
Format in all cases: functional
[1] = test system: DU-145; assay: Cytotoxicity against human DU145 cells assessed as cellular growth at 10 uM after 48 hrs by SRB assay
Outline: (§1)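 NCI60 single-dose screen of cells in RPMI 1640 with 5% FBS and 2 mM L-glutamine, preincubated 24 h at 37 °C, 5% CO₂. Cells were then exposed 48 h to compound added from DMSO stock. TCA-fixed, stained with 0.4% SRB in 1% acetic acid, dye solubilised in 10 mM Tris base and read at 515 nm. Growth is given as percent of untreated control.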

[2] = test system: HT-29; assay: Cytotoxicity against human HT-29 cells assessed as cellular growth at 10 uM after 48 hrs by SRB assay; outline: as §1
[3] = test system: NCI-H522; assay: Cytotoxicity against human NCI-H522 cells assessed as cellular growth at 10 uM after 48 hrs by SRB assay
Outline: (§2)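 NCI-60 panel lines grown in RPMI 1640 with 5% FBS and 2 mM L-glutamine. Plated at 5000–40,000 cells/well and preincubated 24 h at 37 °C, 5% CO₂, with time-zero plates fixed in TCA. Compounds, dissolved in DMSO and diluted in medium, were applied for 48 h. Cells were TCA-fixed (10% final for adherent, 16% for suspension) and stained with 0.4% SRB in 1% acetic acid. Dye was solubilised in 10 mM Tris base and read at 515 nm; growth was expressed as a percentage of untreated control.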

[4] = Cytotoxicity against human NCI60 cells assessed as cellular growth at 10 uM after 48 hrs by SRB assay relative to untreated control; outline: as §2
[5] = test system: HOP-62; assay: Cytotoxicity against human HOP62 cells assessed as cellular growth at 10 uM after 48 hrs by SRB assay; outline: as §1
[6] = test system: SF-539; assay: Cytotoxicity against human SF539 cells assessed as cellular growth at 10 uM after 48 hrs by SRB assay; outline: as §2
[7] = test system: M14; assay: Cytotoxicity against human M14 cells assessed as cellular growth at 10 uM after 48 hrs by SRB assay; outline: as §1
[8] = test system: MDA-MB-435; assay: Cytotoxicity against human MDA-MB-435 cells assessed as cellular growth at 10 uM after 48 hrs by SRB assay; outline: as §2
[9] = test system: OVCAR-3; assay: Cytotoxicity against human OVCAR3 cells assessed as cellular growth at 10 uM after 48 hrs by SRB assay; outline: as §2
[10] = test system: BT-549; assay: Cytotoxicity against human BT549 cells assessed as cellular growth at 10 uM after 48 hrs by SRB assay; outline: as §1
[11] = test system: SF-539; assay: Antitumor activity against human SF539 cells after 48 hrs by SRB assay; settings: SF-539, 48 h
Outline: (§3)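 NCI60 panel cells grown in RPMI 1640 with 5% FBS and 2 mM L-glutamine, plated at 5000–40,000 cells/well and preincubated 24 h at 37 °C, 5% CO₂. Compound was added from DMSO at five concentrations, 10-fold or 1/2 log dilutions, then incubated 48 h.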

[12] = test system: LOX IMVI; assay: Antitumor activity against human LOXIMVI cells after 48 hrs by SRB assay
Outline: (§4)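 NCI60 panel in RPMI 1640 with 5% FBS and 2 mM L-glutamine. Cells were plated at 5000–40,000/well by doubling time, held 24 h, then time-zero plates were TCA-fixed. Five concentrations (10-fold or half-log dilutions of DMSO stocks) were applied for 48 h at 37 °C, 5% CO2. Cells were fixed with cold TCA (10% final adherent, 16% suspension) and stained with 0.4% SRB. Bound dye was dissolved in 10 mM Tris and read at 515 nm. GI50, TGI and LC50 were calculated per line.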

[13] = test system: SK-MEL-5; assay: Antitumor activity against human SK-MEL-5 cells after 48 hrs by SRB assay; settings: SK-MEL-5, 48 h; outline: as §3
[14] = test system: NCI/ADR-RES; assay: Antitumor activity against human NCI/ADR-RES cells after 48 hrs by SRB assay; outline: as §4
[15] = test system: DU-145; assay: Antitumor activity against human DU145 cells after 48 hrs by SRB assay; settings: DU-145, 48 h; outline: as §4
[16] = test system: TK-10; assay: Antitumor activity against human TK10 cells after 48 hrs by SRB assay; settings: TK-10, 48 h; outline: as §3
[17] = test system: OVCAR-5; assay: Antitumor activity against human OVCAR5 cells after 48 hrs by SRB assay; settings: OVCAR-5, 48 h; outline: as §4
[18] = test system: OVCAR-4; assay: Antitumor activity against human OVCAR4 cells after 48 hrs by SRB assay; settings: OVCAR-4, 48 h; outline: as §4
[19] = test system: NCI-H23; assay: Antitumor activity against human NCI-H23 cells after 48 hrs by SRB assay; settings: NCI-H23, 48 h; outline: as §4
[20] = test system: SR; assay: Antitumor activity against human SR cells after 48 hrs by SRB assay; outline: as §3
[21] = test system: MOLT-4; assay: Antitumor activity against human MOLT4 cells after 48 hrs by SRB assay; settings: MOLT-4, 48 h; outline: as §4
[22] = test system: K562; assay: Antitumor activity against human K562 cells after 48 hrs by SRB assay; settings: K562, 48 h; outline: as §4
[23] = test system: HT-29; assay: Antiproliferative activity against human HT-29 cells after 48 hrs by SRB assay; settings: HT-29, 48 h; outline: as §4
[24] = read-out: LC50 (the source's name)
[25] = read-out: pLC50 (the source's name) (converted)

Q: With COc1ccc(/C(=C2/O[C@@H]([C@H]3COC(C)(C)O3)[C@H]3OC(C)(C)O[C@@H]23)c2cc(OC)c(OC)c(OC)c2)cc1O as the molecule, how does the Activity [1] read?
A: 34.8%

Q: And the Activity [2]?
A: 107.45%

Q: What about the Activity [3] of the same molecule?
A: 43.38%

Q: And the Activity [4]?
A: 57%

Q: What about the Activity [5] of the same molecule?
A: 48.49%

Q: And the Activity [6]?
A: 9.85%

Q: What about the Activity [7] of the same molecule?
A: 7.95%

Q: And the Activity [8]?
A: 44.7%

Q: And the Activity [9]?
A: 48%

Q: And the Activity [10]?
A: 57.66%

Q: What about the GI50 [11] of the same molecule?
A: 2.59 µM

Q: What about the TGI [11] of the same molecule?
A: 6.63 µM

Q: And the CC50 [11, 24]?
A: > 100 µM

Q: And the GI50 [12]?
A: 5.18 µM

Q: And the TGI [12]?
A: > 100 µM

Q: What about the CC50 [12, 24] of the same molecule?
A: > 100 µM

Q: What about the GI50 [13] of the same molecule?
A: 2.69 µM

Q: And the LC50 [13]?
A: 49.3 µM

Q: What about the TGI [13] of the same molecule?
A: 11.2 µM

Q: And the GI50 [14]?
A: 2.52 µM

Q: What about the LC50 [14] of the same molecule?
A: > 100 µM

Q: And the TGI [14]?
A: 6.91 µM

Q: What about the GI50 ([15]; read-out: GI50) of the same molecule?
A: 3.29 µM

Q: And the CC50 [15, 24]?
A: > 100 µM

Q: And the TGI ([15]; read-out: TGI)?
A: 13.8 µM

Q: What about the GI50 ([15]; read-out: pGI50 (converted)) of the same molecule?
A: 3.31 µM

Q: What about the CC50 [15, 25] of the same molecule?
A: > 100 µM

Q: And the TGI ([15]; read-out: pTGI (converted))?
A: 13.2 µM

Q: And the GI50 ([16]; read-out: GI50)?
A: 2.94 µM

Q: And the CC50 [16, 24]?
A: > 100 µM

Q: What about the TGI ([16]; read-out: TGI) of the same molecule?
A: 81.4 µM

Q: And the GI50 ([16]; read-out: pGI50 (converted))?
A: 23.4 µM

Q: What about the CC50 [16, 25] of the same molecule?
A: > 100 µM

Q: And the TGI ([16]; read-out: pTGI (converted))?
A: 61.7 µM

Q: And the GI50 ([17]; read-out: GI50)?
A: > 1 µM

Q: And the CC50 [17, 24]?
A: > 100 µM

Q: What about the TGI ([17]; read-out: TGI) of the same molecule?
A: > 100 µM

Q: What about the GI50 ([17]; read-out: pGI50 (converted)) of the same molecule?
A: 100 µM

Q: And the CC50 [17, 25]?
A: > 100 µM

Q: What about the TGI ([17]; read-out: pTGI (converted)) of the same molecule?
A: > 100 µM

Q: And the CC50 [18, 24]?
A: > 100 µM

Q: What about the GI50 ([18]; read-out: pGI50 (converted)) of the same molecule?
A: 9.12 µM

Q: What about the CC50 [18, 25] of the same molecule?
A: > 100 µM

Q: And the TGI ([18]; read-out: pTGI (converted))?
A: > 100 µM

Q: And the GI50 ([19]; read-out: GI50)?
A: 7.98 µM

Q: And the CC50 [19, 24]?
A: > 100 µM

Q: What about the TGI ([19]; read-out: TGI) of the same molecule?
A: 46 µM

Q: What about the GI50 ([19]; read-out: pGI50 (converted)) of the same molecule?
A: 7.94 µM

Q: And the CC50 [19, 25]?
A: > 100 µM

Q: And the TGI ([19]; read-out: pTGI (converted))?
A: 45.7 µM

Q: And the GI50 ([20]; read-out: GI50)?
A: 6.27 µM

Q: And the CC50 [20, 24]?
A: > 100 µM

Q: And the TGI ([20]; read-out: TGI)?
A: > 100 µM

Q: And the GI50 ([20]; read-out: pGI50 (converted))?
A: 6.31 µM

Q: And the CC50 [20, 25]?
A: > 100 µM

Q: What about the TGI ([20]; read-out: pTGI) of the same molecule?
A: > 100 µM

Q: And the LC50 (concentration killing 50% of cells) [21]?
A: > 100 µM

Q: And the GI50 ([21]; read-out: GI50)?
A: 6.93 µM

Q: What about the TGI ([21]; read-out: TGI) of the same molecule?
A: > 100 µM

Q: And the GI50 ([21]; read-out: pGI50 (converted))?
A: 6.92 µM

Q: And the CC50 [21, 25]?
A: > 100 µM

Q: What about the TGI ([21]; read-out: pTGI) of the same molecule?
A: > 100 µM

Q: And the GI50 ([22]; read-out: GI50)?
A: 3.22 µM

Q: What about the CC50 [22, 24] of the same molecule?
A: > 100 µM

Q: What about the TGI ([22]; read-out: TGI) of the same molecule?
A: > 100 µM

Q: What about the GI50 ([22]; read-out: pGI50 (converted)) of the same molecule?
A: 3.24 µM

Q: What about the CC50 [22, 25] of the same molecule?
A: > 100 µM

Q: And the TGI ([22]; read-out: pTGI)?
A: > 100 µM

Q: What about the LC50 (50% net cell kill) [23] of the same molecule?
A: > 100 µM

Q: And the GI50 ([23]; read-out: GI50)?
A: 3.99 µM

Q: What about the TGI ([23]; read-out: TGI) of the same molecule?
A: > 100 µM

Q: And the GI50 ([23]; read-out: pGI50 (converted))?
A: 3.98 µM

Q: And the CC50 [23, 25]?
A: > 100 µM

Q: And the TGI ([23]; read-out: pTGI (converted))?
A: > 100 µM

— ChEMBL document CHEMBL1828575, “Design, synthesis and antiproliferative activities of biarylolefins based on polyhydroxylated and carbohydrate scaffolds” (Eur J Med Chem, 2011)
